# ChEMBL document CHEMBL3351316, “Scaffold hopping approach on the route to selective tankyrase inhibitors” (Eur J Med Chem, 2014)
# Legend:
# [1] = molecular target: Poly [ADP-ribose] polymerase 2 (Homo sapiens) (UniProt Q9UGN5); assay: Inhibition of human recombinant PARP2 incubated for 1 hr using histone substrate at 10 uM by luminescence based assay
# In short: (§1)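 Recombinant PARP enzyme reactions were run in duplicate for 1 h at rt on histone-coated plates in Tris·HCl pH 8.0 buffer with NAD+, biotinylated NAD+ and activated DNA. Detection used streptavidin-HRP for 30 min at rt, then a chemiluminescent developer. % inhibition = 100 − % activity, scaled between the no-compound (100%) and no-enzyme (0%) signals.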
# [2] = molecular target: Poly [ADP-ribose] polymerase 2 (Homo sapiens) (UniProt Q9UGN5); assay: Inhibition of human recombinant PARP2 incubated for 1 hr using histone substrate at 1 uM by luminescence based assay; in short: as §1
# [3] = Lipophilicity, log D of the compound at pH 7.4; format: physicochemical; details: buffer
# [4] = molecular target: Tankyrase 1/2 (Homo sapiens) (UniProt Q9H2K2+O95271); assay: Inhibition of tankyrase in human DLD1 cells assessed as reduction in Wnt activity at 10 uM after 24 hrs by TCF-luciferase reporter gene assay; format: cell-based; details: DLD-1
# In short: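 DLD-1 cells were transduced with a TOP-TCF firefly luciferase lentivirus plus a renilla luciferase lentivirus (1:20), with renilla used to normalise for infection efficiency. Compound was tested at 10 μM for 24 h, with DMSO as the negative control. Cells were then lysed for dual-luciferase read-out, and activity was taken as the TOP/RL ratio. Data are the average of at least three separate experiments ± SD.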
# [5] = molecular target: Protein mono-ADP-ribosyltransferase PARP14 (Homo sapiens) (UniProt Q460N5); assay: Inhibition of human recombinant PARP14 at 100 uM incubated for 1 hr using NAD+, biotinylated NAD+ and activated DNA by luminescence based assay; in short: as §1
# [6] = molecular target: T1, Poly [ADP-ribose] polymerase tankyrase-1 (Homo sapiens, UniProt O95271); assay: Inhibition of GST-tagged human recombinant TNKS1 incubated for 1 hr using NAD+, biotinylated NAD+ and activated DNA by luminescence based assay
# T1 sequence (O95271 whole entry): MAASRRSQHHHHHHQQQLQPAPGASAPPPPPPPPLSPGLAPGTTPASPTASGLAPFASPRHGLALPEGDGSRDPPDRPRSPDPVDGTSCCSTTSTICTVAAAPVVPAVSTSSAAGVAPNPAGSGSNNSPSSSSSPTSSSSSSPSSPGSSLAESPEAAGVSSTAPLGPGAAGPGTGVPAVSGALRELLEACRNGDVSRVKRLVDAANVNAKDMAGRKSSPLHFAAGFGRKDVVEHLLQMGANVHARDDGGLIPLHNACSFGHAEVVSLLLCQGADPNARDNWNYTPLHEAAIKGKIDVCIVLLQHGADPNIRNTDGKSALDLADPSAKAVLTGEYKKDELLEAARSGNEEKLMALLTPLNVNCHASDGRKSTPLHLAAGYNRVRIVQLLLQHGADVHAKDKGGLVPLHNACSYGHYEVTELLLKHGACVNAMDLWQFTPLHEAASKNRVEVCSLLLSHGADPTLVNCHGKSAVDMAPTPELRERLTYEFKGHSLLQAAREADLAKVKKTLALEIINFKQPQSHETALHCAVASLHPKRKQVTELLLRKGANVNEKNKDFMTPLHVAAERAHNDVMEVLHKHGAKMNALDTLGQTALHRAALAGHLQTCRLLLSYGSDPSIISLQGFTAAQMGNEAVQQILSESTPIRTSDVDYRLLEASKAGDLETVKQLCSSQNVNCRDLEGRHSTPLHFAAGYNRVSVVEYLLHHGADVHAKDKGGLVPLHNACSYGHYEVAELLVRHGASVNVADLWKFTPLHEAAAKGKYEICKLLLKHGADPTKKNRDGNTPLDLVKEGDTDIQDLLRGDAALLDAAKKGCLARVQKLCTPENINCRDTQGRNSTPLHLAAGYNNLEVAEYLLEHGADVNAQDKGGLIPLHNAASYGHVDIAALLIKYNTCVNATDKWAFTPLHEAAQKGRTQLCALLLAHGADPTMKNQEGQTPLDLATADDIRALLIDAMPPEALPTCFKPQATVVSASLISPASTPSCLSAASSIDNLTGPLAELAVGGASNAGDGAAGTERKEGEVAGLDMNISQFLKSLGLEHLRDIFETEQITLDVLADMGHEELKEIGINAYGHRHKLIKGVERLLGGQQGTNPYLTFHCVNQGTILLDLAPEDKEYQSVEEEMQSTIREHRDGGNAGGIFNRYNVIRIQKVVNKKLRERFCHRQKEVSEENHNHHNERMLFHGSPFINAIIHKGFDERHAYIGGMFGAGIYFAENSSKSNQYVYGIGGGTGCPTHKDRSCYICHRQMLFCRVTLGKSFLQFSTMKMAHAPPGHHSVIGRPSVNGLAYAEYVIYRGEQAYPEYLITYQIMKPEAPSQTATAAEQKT
# Chain of Poly [ADP-ribose] polymerase 2 (Homo sapiens) (Q9UGN5 whole entry): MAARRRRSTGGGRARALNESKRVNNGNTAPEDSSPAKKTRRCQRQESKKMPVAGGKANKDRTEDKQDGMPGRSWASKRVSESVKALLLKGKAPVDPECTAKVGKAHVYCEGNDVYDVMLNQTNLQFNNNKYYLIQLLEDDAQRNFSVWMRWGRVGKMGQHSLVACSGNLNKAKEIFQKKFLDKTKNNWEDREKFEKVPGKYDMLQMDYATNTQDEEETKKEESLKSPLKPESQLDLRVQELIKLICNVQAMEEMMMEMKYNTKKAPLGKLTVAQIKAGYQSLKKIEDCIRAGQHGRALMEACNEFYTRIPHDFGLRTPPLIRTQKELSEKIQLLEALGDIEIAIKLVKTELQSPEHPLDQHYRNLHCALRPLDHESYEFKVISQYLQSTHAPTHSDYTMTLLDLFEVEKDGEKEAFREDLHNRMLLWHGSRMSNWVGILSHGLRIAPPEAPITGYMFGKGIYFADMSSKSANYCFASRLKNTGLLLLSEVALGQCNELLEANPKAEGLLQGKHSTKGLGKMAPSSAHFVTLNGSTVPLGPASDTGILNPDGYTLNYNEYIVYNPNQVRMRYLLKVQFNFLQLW
# Chain of Tankyrase 1/2 (Homo sapiens) (Q9H2K2 whole entry, looked up, one chain of several): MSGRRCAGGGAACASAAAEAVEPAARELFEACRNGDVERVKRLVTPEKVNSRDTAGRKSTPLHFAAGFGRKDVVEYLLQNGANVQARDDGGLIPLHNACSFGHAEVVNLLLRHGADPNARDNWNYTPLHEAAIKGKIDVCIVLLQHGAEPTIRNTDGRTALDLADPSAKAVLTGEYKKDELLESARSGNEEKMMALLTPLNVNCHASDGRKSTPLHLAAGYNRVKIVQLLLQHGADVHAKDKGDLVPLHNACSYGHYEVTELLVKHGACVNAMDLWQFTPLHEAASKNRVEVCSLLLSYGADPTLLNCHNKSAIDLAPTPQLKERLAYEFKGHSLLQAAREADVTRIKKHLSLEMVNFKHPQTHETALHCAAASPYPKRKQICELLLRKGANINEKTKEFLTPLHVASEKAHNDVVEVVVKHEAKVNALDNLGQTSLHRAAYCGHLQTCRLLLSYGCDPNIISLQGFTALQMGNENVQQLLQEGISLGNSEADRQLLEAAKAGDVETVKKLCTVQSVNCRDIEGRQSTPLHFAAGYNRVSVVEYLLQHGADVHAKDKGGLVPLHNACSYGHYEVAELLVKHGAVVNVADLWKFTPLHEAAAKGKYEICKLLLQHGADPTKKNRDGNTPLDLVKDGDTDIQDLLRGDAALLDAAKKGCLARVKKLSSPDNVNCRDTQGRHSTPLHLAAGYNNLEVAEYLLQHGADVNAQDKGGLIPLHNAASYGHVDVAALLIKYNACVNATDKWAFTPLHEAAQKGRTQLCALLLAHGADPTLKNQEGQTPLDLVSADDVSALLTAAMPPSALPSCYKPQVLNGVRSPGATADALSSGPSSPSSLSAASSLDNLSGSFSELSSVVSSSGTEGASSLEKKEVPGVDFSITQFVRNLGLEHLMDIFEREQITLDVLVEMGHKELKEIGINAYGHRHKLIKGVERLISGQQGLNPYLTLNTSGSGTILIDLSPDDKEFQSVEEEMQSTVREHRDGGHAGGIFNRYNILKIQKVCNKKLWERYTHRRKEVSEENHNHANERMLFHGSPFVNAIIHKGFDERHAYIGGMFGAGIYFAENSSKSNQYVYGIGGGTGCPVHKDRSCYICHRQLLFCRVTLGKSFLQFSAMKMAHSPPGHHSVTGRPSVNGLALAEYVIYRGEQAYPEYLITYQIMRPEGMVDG
# Chain of Protein mono-ADP-ribosyltransferase PARP14 (Homo sapiens) (Q460N5 whole entry): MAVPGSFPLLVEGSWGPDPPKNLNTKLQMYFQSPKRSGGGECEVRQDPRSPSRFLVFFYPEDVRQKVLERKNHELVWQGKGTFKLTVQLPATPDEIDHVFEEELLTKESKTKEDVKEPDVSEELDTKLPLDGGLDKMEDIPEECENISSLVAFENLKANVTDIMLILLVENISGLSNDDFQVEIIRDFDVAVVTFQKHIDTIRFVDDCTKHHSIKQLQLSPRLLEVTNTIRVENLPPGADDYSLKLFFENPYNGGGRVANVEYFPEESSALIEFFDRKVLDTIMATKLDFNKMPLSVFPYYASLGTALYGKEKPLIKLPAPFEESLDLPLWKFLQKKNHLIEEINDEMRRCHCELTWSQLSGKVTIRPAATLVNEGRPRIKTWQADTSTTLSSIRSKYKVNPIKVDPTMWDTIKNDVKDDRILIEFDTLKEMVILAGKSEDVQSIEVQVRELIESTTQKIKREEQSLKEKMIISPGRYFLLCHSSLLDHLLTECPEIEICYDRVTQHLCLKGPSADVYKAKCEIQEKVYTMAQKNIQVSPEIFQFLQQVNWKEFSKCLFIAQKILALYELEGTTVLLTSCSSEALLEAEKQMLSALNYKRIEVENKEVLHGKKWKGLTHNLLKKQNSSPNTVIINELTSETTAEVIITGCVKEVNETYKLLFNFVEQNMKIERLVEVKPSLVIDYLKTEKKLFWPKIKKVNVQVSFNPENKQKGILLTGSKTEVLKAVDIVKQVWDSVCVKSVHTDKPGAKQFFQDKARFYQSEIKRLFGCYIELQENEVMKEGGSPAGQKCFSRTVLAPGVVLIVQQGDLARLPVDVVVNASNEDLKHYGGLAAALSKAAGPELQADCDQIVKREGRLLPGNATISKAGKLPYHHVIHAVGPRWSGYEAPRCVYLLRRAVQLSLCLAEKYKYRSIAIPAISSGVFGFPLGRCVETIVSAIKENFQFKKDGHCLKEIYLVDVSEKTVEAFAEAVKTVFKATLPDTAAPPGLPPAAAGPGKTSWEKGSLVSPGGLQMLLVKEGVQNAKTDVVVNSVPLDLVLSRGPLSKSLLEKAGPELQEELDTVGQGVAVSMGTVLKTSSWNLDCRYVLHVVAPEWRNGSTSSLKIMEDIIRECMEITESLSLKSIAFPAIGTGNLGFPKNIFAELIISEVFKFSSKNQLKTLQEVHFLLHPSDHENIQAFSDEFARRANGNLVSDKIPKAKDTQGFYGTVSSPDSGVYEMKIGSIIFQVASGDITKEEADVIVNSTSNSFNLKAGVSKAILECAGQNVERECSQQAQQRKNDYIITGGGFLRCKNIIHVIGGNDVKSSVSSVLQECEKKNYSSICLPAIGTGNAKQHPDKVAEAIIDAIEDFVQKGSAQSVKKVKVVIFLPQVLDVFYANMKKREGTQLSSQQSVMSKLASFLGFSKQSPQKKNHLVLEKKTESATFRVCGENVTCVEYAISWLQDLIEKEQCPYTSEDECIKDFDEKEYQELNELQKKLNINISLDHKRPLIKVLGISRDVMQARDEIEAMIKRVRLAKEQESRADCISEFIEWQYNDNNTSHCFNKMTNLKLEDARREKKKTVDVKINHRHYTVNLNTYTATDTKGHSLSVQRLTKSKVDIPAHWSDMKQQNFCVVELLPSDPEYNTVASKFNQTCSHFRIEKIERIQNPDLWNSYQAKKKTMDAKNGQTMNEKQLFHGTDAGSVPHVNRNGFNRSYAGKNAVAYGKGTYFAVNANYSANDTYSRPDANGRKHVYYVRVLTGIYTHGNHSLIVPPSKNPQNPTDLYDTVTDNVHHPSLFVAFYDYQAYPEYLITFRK
inhibition [5],Compound,inhibition [1],inhibition [2],logD [3],inhibition [4],IC50 [6]
,Oc1nc(-c2ccc(C(F)(F)F)cc2)nc2c1CSCC2,100%,,,,
,O=c1[nH]c2cc(O)ccc2c2c1sc1ccccc12,,64%,3.43,,
,O=c1[nH]c(-c2ccccc2)cc2ccsc12,,26%,2.53,,
,Oc1cc(-c2ccccc2)c2ccccc2n1,,3%,3.03,,
,O=c1[nH]c2ccccc2c2c1sc1ccc(O)cc12,,93%,3.44,,
,COc1ccc2c(c1)nc(O)c1sc3ccccc3c12,,27%,3.59,37%,
,O=c1[nH]c(-c2ccccc2)nc2c3c(sc12)CCCC3,,11%,4.11,,
,O=c1[nH]ccc2ccsc12,,24%,1.24,,
,O=c1[nH]c2ccccc2c2ccsc12,,91%,2.65,,
,O=c1[nH]c(-c2ccccc2)nc2c1sc1ccccc12,,0%,3.62,,
,COc1ccc2sc3c(O)nc4ccccc4c3c2c1,,17%,3.59,21%,
17%,COc1cccc(/C=C/C(=O)O)c1,,,,,
,O=c1[nH]c(C2CCCCC2)nc2c1sc1ccccc12,,14%,3.89,,
,O=c1[nH]c(-c2ccccc2)cc2c1sc1ccccc12,,11%,3.63,,181 nM
,COc1ccc2c(c1)[nH]c(=O)c1sc3ccc(OC)cc3c12,,12%,3.43,,
,O=c1[nH]c(-c2cccs2)nc2c1sc1ccccc12,,9%,3.52,,
,O=c1[nH]c2ccccc2c2c1sc1ccccc12,,14%,3.75,,90 nM
,Cc1ccc(-c2nc3c(sc4ccccc43)c(=O)[nH]2)cc1,,4%,4.13,,19.4 nM
,O=c1[nH]ccc2c1sc1ccccc12,,34%,3.62,,
